Laboratory results taken from paper PMC5033602 (Investigative Ophthalmology & Visual Science, 2016).
Where two headings read alike, the source gives them in different places.

Assays:
ARPE-19 cells [1] = test: Pyknotic nuclei counting; assay type: cell-based, human; settings: 600 μM H2O2, 16 hours, Hoechst stain
Outline: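 ARPE-19 cells were serum-starved, then treated with 600 μM H₂O₂ and test peptide together for 16 h. Cells were fixed in methanol (15 min, RT) and stained with 5 μM Hoechst in PBS (15 min, RT). Five random fields per well were imaged, and pyknotic nuclei were counted as a percentage of total cells.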

PEDF = settings: peptides from Leu159-Met325 of PEDF-R; cited from earlier work
primary pig RPE cells [2] = test: Cell death; assay type: cell-based; settings: pig primary RPE; H2O2/TNF-α
Outline: (§1)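 Primary pig RPE cultures plated at 2 × 10⁴ cells/well (96-well) and grown to confluence (72 h), then exposed to H₂O₂ with TNF-α (10 ng/mL) and test peptide for the indicated time. Live cells were measured as intracellular ATP luminescence (CellTiter-Glo) and dead cells as dead-cell protease luminescence (CytoTox-Glo), with lysis reagent added for total-cell signal. Relative cell numbers are from duplicate wells.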

ARPE-19 cells [3] = test: Cell death; assay type: cell-based, human; settings: for Number of dead cells under oxidative stress: H2O2 (600 μM for SCR comparison), dead cell protease activity
Outline: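 ARPE-19 cells (passages 27–40) grown in DMEM/F-12 with 10% FBS at 37°C, 5% CO₂, plated at 2 × 10⁴ cells/well (96-well) and cultured to confluency (72 h). Serum-starved 8 h in 0.5% serum, then exposed 16 h to H₂O₂ (600 μM for scrambled-control comparison) plus TNF-α (10 ng/mL) with test peptides. Dead-cell protease activity read by CytoTox-Glo; duplicate wells ± SD.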

ARPE-19 cells [4] = test: Cell viability; assay type: cell-based, human
Outline: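 ARPE-19 cells (passages 27–40; DMEM/F-12, 10% FBS, 37°C, 5% CO₂) were plated at 2 × 10⁴ cells/well and grown to confluence (72 h). After 8 h starvation in 0.5% serum, cells received increasing H₂O₂ plus TNF-α (10 ng/mL), with or without test peptide, for 16 h. Relative live-cell numbers came from intracellular ATP luminescence; each point is the mean of duplicate wells.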

ARPE-19 cells [5] = test: Detection of reactive oxygen species; assay type: cell-based, human; settings: increasing H2O2 with or without 10 ng/mL TNF-α
Outline: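 Confluent ARPE-19 cells in 96-well black plates were serum-starved (0.5% serum, 8 h), then given increasing H₂O₂ with or without 10 ng/mL TNF-α, plus test peptide. CellRox Green was added 30 min before the end point, and fluorescence was read at ex 485/em 520 nm. Triplicate wells per point; each experiment was run twice.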

ALOX5 = test: RT-PCR, ALOX5 mRNA in ARPE-19; assay type: cell-based, human; settings: H2O2 200, 400, 500, 600, 800 μM plus 10 ng/mL TNF-α, 8 hours, relative to 18S, duplicate wells
Outline: (§2)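 Confluent ARPE-19 cells were starved in 0.5% serum for 8 h, then treated with H₂O₂ plus TNF-α. Total RNA was purified on silica columns, and 1 μg was reverse transcribed with SuperScript III. mRNA was measured by semiquantitative real-time RT-PCR with gene-specific primers and 18S primers as internal control.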

primary pig RPE cells [6] = test: Cell viability; assay type: cell-based; settings: 50-250 μM H2O2, 10 ng/mL TNF-α
Outline: as §1

5-LOX = test: Immunoblot, 5-LOX protein in ARPE-19 lysates; assay type: cell-based, human; settings: H2O2 plus 10 ng/mL TNF-α, 8 hours
Outline: (§3)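 ARPE-19 cells (passages 27–40) were grown in DMEM/F-12 with 10% FBS at 37°C, 5% CO₂ to confluency and starved in 0.5% serum for 8 h. They were then exposed to graded H₂O₂ with 10 ng/mL TNF-α for 8 h. Total lysates were run on SDS-PAGE and immunoblotted, then stripped and reprobed for β-tubulin as loading control. Duplicate wells; each experiment at least twice.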

PEDF-R = test: Immunoblot, PEDF-R protein in ARPE-19 lysates; assay type: cell-based, human; settings: H2O2 plus 10 ng/mL TNF-α, 8 hours
Outline: as §3

PNPLA2 = test: RT-PCR, PNPLA2 mRNA in ARPE-19; assay type: cell-based, human; settings: H2O2 200, 400, 500, 600, 800 μM plus 10 ng/mL TNF-α, 8 hours, relative to 18S, duplicate wells
Outline: as §2

ARPE-19 cells [7] = settings: cited from earlier work
PEDF-R (PNPLA2) = settings: cited from earlier work
human recombinant 5-LOX = test: His-tag pull-down assay, 5-LOX and PEDF-R; assay type: binding; settings: 5-LOX 250 ng, PEDF-R ∼350 and 700 ng, 0.1 M sodium phosphate, 50 mM NaCl, 0.1% NP-40, 4°C, 2 hours, Ni-NTA, Western blot

E5b: PEDF-R peptide Ile^193-Leu^232, overlapping P1 (ICPQDSSTNIHELRVTNTSIQFNLRNLYRLSKALFPPEPL)
Pyknotic nuclei level (ARPE-19 cells [1]): resulted in a decrease of pyknotic nuclei level
PEDF-binding affinity (PEDF): retain the PEDF-binding affinity of PEDF-R
Protection from oxidative stress-induced cell death (summary) (primary pig RPE cells [2]): protected ARPE-19 and pig primary RPE cells from oxidative stress–induced cell death in a specific and concentration-dependent fashion
Number of dead cells under oxidative stress (ARPE-19 cells [3]): decreased cell death of RPE cells undergoing oxidative stress
Protection from oxidative stress-induced cell death (summary) (ARPE-19 cells [3]; H2O2/TNF-α): protected ARPE-19 and pig primary RPE cells from oxidative stress–induced cell death in a specific and concentration-dependent fashion
Cell viability under oxidative stress (ARPE-19 cells [4]; H2O2/TNF-α, ATP live cell biomarker, duplicate wells): promoted cell viability

H-KRLQFEPRNYPSLLSTALPNILFRRLGGKFQDMRELCVYL-OH [SCR]
Number of dead cells under oxidative stress (ARPE-19 cells [3]): did not decrease the number of dead cells

TNF-α
ROS production, presence versus absence of TNF-α (ARPE-19 cells [5]): comparable under both conditions

OO [H2O2]
Pyknotic nuclei level (ARPE-19 cells [1]): resulted in an increase
ALOX5 mRNA level (ALOX5): remained unchanged
Relative cell numbers with increasing H2O2 (primary pig RPE cells [6]): concentration-dependent decrease in cell numbers
5-LOX protein level (5-LOX): paralleled those for expression of their respective genes
PEDF-R protein level (PEDF-R): paralleled those for expression of their respective genes
PNPLA2 mRNA level (PNPLA2): decreased the levels of PNPLA2
Relative cell numbers with increasing H2O2 (ARPE-19 cells [4]; 100-1000 μM H2O2, 10 ng/mL TNF-α, 16 hours): concentration-dependent decrease in cell numbers
Death mechanism of ARPE-19 cells (ARPE-19 cells [7]; 400 and 600 μM H2O2): apoptosis
Death mechanism of ARPE-19 cells (ARPE-19 cells [7]; H2O2 higher than 600 μM): necrosis
Death mechanism of ARPE-19 cells (ARPE-19 cells [7]; TNF-α (10 ng/mL) and 400 to 800 μM H2O2): apoptotic mechanism via caspase activation

B1: perilipin 5: protein that inhibits PEDF-R (PNPLA2) activity (protein, UniProt Q00G26 1-463, looked up)
Perilipin-5: MSEEEAAQIPRSSVWEQDQQNVVQRVVALPLVRATCTAVCDVYSAAKDRHPLLGSACRLAENCVCGLTTRALDHAQPLLEHLQPQLATMNSLACRGLDKLEEKLPFLQQPSETVVTSAKDVVASSVTGVVDLARRGRRWSVELKRSVSHAVDVVLEKSEELVDHFLPMTEEELAALAAEAEGPEVGSVEDQRRQQGYFVRLGSLSARIRHLAYEHSVGKLRQSKHRAQDTLAQLQETLELIDHMQCGVTPTAPACPGKVHELWGEWGQRPPESRRRSQAELETLVLSRSLTQELQGTVEALESSVRGLPAGAQEKVAEVRRSVDALQTAFADARCFRDVPAAALAEGRGRVAHAHACVDELLELVVQAVPLPWLVGPFAPILVERPEPLPDLADLVDEVIGGPDPRWAHLDWPAQQRAWEAEHRDGSGNGDGDRMGVAGDICEQEPETPSCPVKHTLMPELDF
Effect on PEDF-R (PNPLA2) enzyme activity (PEDF-R (PNPLA2)): inhibited

B2: CGI-58: protein that stimulates PEDF-R (PNPLA2) activity (protein, UniProt Q8WTS1 2-349, looked up)
1-acylglycerol-3-phosphate …: AAEEEEVDSADTGERSGWLTGWLPTWCPTSISHLKEAEEKMLKCVPCTYKKEPVRISNGNKIWTLKFSHNISNKTPLVLLHGFGGGLGLWALNFGDLCTNRPVYAFDLLGFGRSSRPRFDSDAEEVENQFVESIEEWRCALGLDKMILLGHNLGGFLAAAYSLKYPSRVNHLILVEPWGFPERPDLADQDRPIPVWIRALGAALTPFNPLAGLRIAGPFGLSLVQRLRPDFKRKYSSMFEDDTVTEYIYHCNVQTPSGETAFKNMTIPYGWAKRPMLQRIGKMHPDIPVSVIFGARSCIDGNSGTSIQSLRPHSYVKTIAILGAGHYVYADQPEEFNQKVKEICDTVD
Effect on PEDF-R (PNPLA2) enzyme activity (PEDF-R (PNPLA2)): stimulated

B3: His6-tag-PEDF-R: human recombinant His6/Xpress-tagged PEDF-R made by cell-free in vitro protein synthesis (protein)
chain: MFPREKTWNISFAGCGFLGVYYVGVASCLREHAPFLVANATHIYGASAGALTATALVTGVCLGEAGAKFIEVSKEARKRFLGPLHPSFNLVKIIRSFLLKVLPADSHEHASGRLGISLTRVSDGENVIISHFNSKDELIQANVCSGFIPVYCGLIPPSLQGVRYVDGGISDNLPLYELKNTITVSPFSGESDICPQDSSTNIHELRVTNTSIQFNLRNLYRLSKALFPPEPLVLREMCKQGYRDGLRFLQRNGLLNRPNPLLALPPARPHGPEDKDQAVESAQAEDYSQLPGEDHILEHLPARLNEALLEACVEPTDLLTTLSNMLPVRLATAMMVPYTLPLESALSFTIRLLEWLPDVPEDIRWMKEQTGSICQYLVMRAKRKLGRHLPSRLPEQVELRRVQSLPSVPLSCAAYREALPGWMRNNLSLGDALAKWEECQRQLLLGLFCTNVAFPPEALRMRAPADPAPAPADPASPQHQLAGPAPLLSTPAPEARPVIGALGL
modifications: left off: His6, end not stated, kept | Xpress, end not stated, kept
Bound 5-LOX in pull-down with His6-tag-PEDF-R (human recombinant 5-LOX): proportional increase of bound 5-LOX
Bound 5-LOX in pull-down with His6-tag-PEDF-R (human recombinant 5-LOX; listed as His6/Xpress-tagged PEDF-R): via ionic interactions

B4: G0S2: G(0)/G(1) switch gene 2, inhibits PEDF-R (PNPLA2) (protein, UniProt P27469 1-103, looked up)
G0/G1 switch protein 2: METVQELIPLAKEMMAQKRKGKMVKLYVLGSVLALFGVVLGLMETVCSPFTAARRLRDQEAAVAELQAALERQALQKQALQEKGKQQDTVLGGRALSNRQHAS
Effect on PEDF-R (PNPLA2) enzyme activity (PEDF-R (PNPLA2)): inhibited

B5: PEDF: pigment epithelium-derived factor, stimulates PEDF-R (protein, UniProt P36955 20-418, looked up)
Pigment epithelium-derived …: QNPASPPEEGSPDPDSTGALVEEEDPFFKVPVNKLAAAVSNFGYDLYRVRSSTSPTTNVLLSPLSVATALSALSLGAEQRTESIIHRALYYDLISSPDIHGTYKELLDTVTAPQKNLKSASRIVFEKKLRIKSSFVAPLEKSYGTRPRVLTGNPRLDLQEINNWVQAQMKGKLARSTKEIPDEISILLLGVAHFKGQWVTKFDSRKTSLEDFYLDEERTVRVPMMSDPKAVLRYGLDSDLSCKIAQLPLTGSMSIIFFLPLKVTQNLTLIEESLTSEFIHDIDRELKTVQAVLTVPKLKLSYEGEVTKSLQEMKLQSLFDSPDFSKITGKPIKLTQVEHRAGFEWNEDGAGTTPSPGLQPAHLTFPLDYHLNQPFIFVLRDTDTGALLFIGKILDPRGP
Effect on PEDF-R (PNPLA2) enzyme activity (PEDF-R (PNPLA2)): stimulated
